Measurements pooled from the literature.
Compare with care: the assays were run in different laboratories.
Target: 5-hydroxytryptamine receptor 2B (HTR2B, Homo sapiens, UniProt P41595)

The Ki of CNC(=O)[C@@]12C[C@@H]1[C@@H](n1cnc3c(NCCc4ccccc4)nc(I)nc31)[C@H](O)[C@@H]2O is reported as 117 nM (cell-free assay, radioligand).
Cc1ccc2cccc(N3CCN(CCCCOc4ccc5sc(C(C)C)nc5c4)CC3)c2n1 has a Ki of 43 nM (cell-free assay, radioligand).
Cc1cc(NC(=O)Nc2ccc3c(ccn3C)c2)sn1 has an IC50 of 160 nM (ligand displacement, radioligand).
For CCOC(=O)[C@@]12C[C@@H]1[C@@H](n1cnc3c(N[C@H](C4CCC4)C4CC4)nc(I)nc31)[C@H](O)[C@@H]2O, the Kb was 1.74 nM (calcium signal, antagonist).
CCOCc1nc(O)c(-c2nnc(Cc3ccc(Cl)cn3)o2)c(O)c1-c1c(OC)cccc1OC has an IC50 of over 30000 nM (ligand displacement, radioligand).
For CCCCN1CCC(COC(=O)c2ccc(N)c(OCF)c2)CC1, the Ki was over 10000 nM (cell-free assay, radioligand).
CC(C)c1nc2cc(OCCCCN3CCN(c4cccc5c4OCCO5)CC3)ccc2s1 has a Ki of 32 nM (cell-free assay, radioligand).
O=C1c2ccccc2CCN1CCCCN1CCN(c2cccc(Cl)c2Cl)CC1 has a Ki of 1.8 nM (ligand displacement, radioligand).
CCCC[C@H](NC(=O)[C@H](C)c1c(C)[nH]c2ccc(O)cc12)c1ncc(-c2cc3ccccc3nc2OC)[nH]1 has an IC50 of 740 nM (ligand displacement).
COCCN(CCOC)C(=O)[C@@]12C[C@@H]1[C@@H](n1cnc3c(NC(C4CC4)C4CC4)nc(Cl)nc31)[C@H](O)[C@@H]2O gave a Ki of 1230 nM (ligand displacement, radioligand).
